# From ChEMBL document CHEMBL5506034, “Development of Inhibitors, Probes, and PROTAC Provides a Complete Toolbox to Study PARK7 in the Living Cell” (J Med Chem, 2024)
# The source made the active and inactive calls. The calls are words filed in the database; no cut-off is given here.
# Tests used:
# [1] = target: Ubiquitin carboxyl-terminal hydrolase isozyme L1 (Homo sapiens) (UniProt P09936); assay: Inhibition of UCHL1 in HEK293T cells incubated for 24 hrs by SDS-PAGE based fluorescence scanning Western blot analysis; assay type: cell-based
# Sequence of Ubiquitin carboxyl-terminal hydrolase isozyme L1 (Homo sapiens) (P09936 whole entry, looked up): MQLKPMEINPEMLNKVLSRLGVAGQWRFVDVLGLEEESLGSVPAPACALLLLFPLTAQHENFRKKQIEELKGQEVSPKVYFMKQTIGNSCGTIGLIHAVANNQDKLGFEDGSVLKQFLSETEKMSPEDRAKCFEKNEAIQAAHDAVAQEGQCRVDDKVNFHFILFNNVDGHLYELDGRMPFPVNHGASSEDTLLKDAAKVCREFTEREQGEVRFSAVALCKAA
# [2] = target: T1, Protein cereblon/Parkinson disease protein 7 (Homo sapiens) (UniProt Q96SW2+Q99497); assay: PROTAC activity at CRBN/PARK7 in human A549 cells assessed as induction of PARK7 degradation at 0.1 to 5 uM incubated for 8 hrs by Western blot analysis; assay type: cell-based; settings: dose 0.1-5 µM
# T1 sequence (Q96SW2 whole entry, looked up, one chain of several): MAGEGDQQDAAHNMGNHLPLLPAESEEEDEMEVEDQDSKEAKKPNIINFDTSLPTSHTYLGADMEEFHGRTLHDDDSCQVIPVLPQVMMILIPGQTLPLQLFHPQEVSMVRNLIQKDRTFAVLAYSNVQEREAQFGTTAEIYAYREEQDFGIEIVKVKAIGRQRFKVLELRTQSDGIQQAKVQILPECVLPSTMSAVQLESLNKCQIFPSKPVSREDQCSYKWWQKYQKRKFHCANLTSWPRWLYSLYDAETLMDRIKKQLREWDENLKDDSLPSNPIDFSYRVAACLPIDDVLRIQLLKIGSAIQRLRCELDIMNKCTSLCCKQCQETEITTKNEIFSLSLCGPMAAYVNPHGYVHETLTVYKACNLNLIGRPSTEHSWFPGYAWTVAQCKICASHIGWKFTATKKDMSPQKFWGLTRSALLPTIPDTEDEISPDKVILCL
# Summary of the method: (§1)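 A549 cells treated the day after seeding with PROTAC (0.1–5 μM) for 8 h. Lysates boiled in LDS with β-mercaptoethanol and run on 4–12% Bis-Tris/MOPS SDS-PAGE. PARK7 immunoblotted and normalized to DMSO; three independent biological replicates, mean ± SD, Student's t test.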
# [3] = Drug penetration in human A549 cells at 5 uM incubated for 1 hrs by DAPI staining based confocal microscopic analysis; assay type: ADME, cell-based; settings: a549, 1 h
# Summary of the method: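 A549 cells incubated with probes at 5 μM final over a time course (1–24 h). For microscopy, cells on coverslips were fixed in 3.7% formaldehyde/PBS for 20 min, mounted with DAPI and imaged by confocal (63× oil). In parallel, cells were lysed for SDS-PAGE fluorescence scan and PARK7 immunoblot.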
# [4] = target: T2, Parkinson disease protein 7 (Homo sapiens) (UniProt Q99497); assay: Binding affinity to recombinant human PARK7 incubated for 1 hrs by coomassie staining based SDS-PAGE fluorescence scanning analysis; settings: dose 0.1-10 µM
# T2 sequence (whole entry): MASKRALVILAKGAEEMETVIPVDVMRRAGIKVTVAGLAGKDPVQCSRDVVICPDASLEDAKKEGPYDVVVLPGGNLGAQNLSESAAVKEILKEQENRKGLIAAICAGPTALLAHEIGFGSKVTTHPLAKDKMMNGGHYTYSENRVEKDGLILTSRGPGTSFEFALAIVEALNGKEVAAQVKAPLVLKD
# A549 (Homo sapiens) = assay: Cellular protein labelling in A549 cells assessed as unspecific 55-75 kDa band formation at 5 uM by SDS-PAGE based fluorescence scanning immunoblotting analysis
# [5] = target: T2, Parkinson disease protein 7 (Homo sapiens); assay: Binding affinity to PARK7 in human A549 cells assessed as band shift at 5 uM incubated for 24 hrs by SDS-PAGE based fluorescence scanning immunoblotting analysis; assay type: cell-based
# Summary of the method: (§2)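 Probes applied to intact HEK293T or A549 cells at 5 μM final for 24 h, then lysed. Read-out by SDS-PAGE fluorescence scan and immunoblot against PARK7, looking at the ~25 kDa labelled band, PARK7 band shift and extra bands.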
# A549 [6] = assay: Cellular protein labelling in human A549 cells assessed as unspecific 55-75 kDa band formation at 5 uM by SDS-PAGE based fluorescence scanning immunoblotting analysis; assay type: functional, cell-based; summary of the method: as §2
# [7] = target: T2, Parkinson disease protein 7 (Homo sapiens); assay: Binding affinity to recombinant human PARK7 at 1 uM incubated for 1 hrs by coomassie staining based SDS-PAGE fluorescence scanning analysis relative to control
# [8] = target: T2, Parkinson disease protein 7 (Homo sapiens); assay: Binding affinity to PARK7 in A549 cells assessed as band shift at 5 uM incubated for 24 hrs by SDS-PAGE based fluorescence scanning immunoblotting analysis
# [9] = target: T1, Protein cereblon/Parkinson disease protein 7 (Homo sapiens); assay: PROTAC activity at CRBN/PARK7 in human A549 cells assessed as induction of PARK7 degradation at 2 uM incubated for 8 hrs by Western blot analysis; assay type: cell-based; summary of the method: as §1
# [10] = target: T2, Parkinson disease protein 7 (Homo sapiens); assay: Inhibition of PARK7 in HEK293T cells at 0.1 to 20 uM incubated for 24 hrs by SDS-PAGE based fluorescence scanning analysis; assay type: cell-based; settings: dose 0.1-20 µM
# Summary of the method: (§3)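 Live HEK293T cells (DMEM, 7.5% FBS, 37 °C, 5% CO2) exposed to inhibitor for 24 h, then washed and lysed in Tris/NaCl/0.5% Triton X-100/2 mM TCEP pH 7.5 buffer. Lysate labelled with SulfoCy5 probe JYQ-92 (1 μM, 30 min). Residual PARK7 activity read by SDS-PAGE with Cy5-channel fluorescence scan, then immunoblot for PARK7 with β-actin as loading control.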
# [11] = target: T2, Parkinson disease protein 7 (Homo sapiens); assay: Binding affinity to PARK7 in HEK293T cells assessed as band shift at 5 uM incubated for 24 hrs by SDS-PAGE based fluorescence scanning immunoblotting analysis; assay type: cell-based; summary of the method: as §3
# [12] = target: T2, Parkinson disease protein 7 (Homo sapiens); assay: Binding affinity to recombinant human PARK7 at 5 uM incubated for 1 hrs by coomassie staining based SDS-PAGE fluorescence scanning analysis relative to control
# A549 [13] = assay: Downregulation of TM7SF3 protein level in human A549 cells at 5 uM incubated for 8 hrs by TMT-based total proteome profiling; assay type: functional, cell-based
# Summary of the method: (§4)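 A549 cells treated 2 days after seeding with 5 μM compound, or DMSO, for 8 h. Lysed in 5% SDS buffer; 100 μg protein reduced, alkylated and trypsin-digested. Peptides TMTpro-labelled, pooled, high-pH fractionated and analysed by nano-LC-MS/MS; fold change and p-value taken against DMSO.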
# A549 [14] = assay: Effect on PARK7 protein level in human A549 cells at 5 uM incubated for 8 hrs by TMT-based total proteome profiling; assay type: functional, cell-based; summary of the method: as §4
# A549 [15] = assay: Downregulation of DOP1B protein level in human A549 cells at 5 uM incubated for 8 hrs by TMT-based total proteome profiling; assay type: functional, cell-based; summary of the method: as §4
# A549 [16] = assay: Cytotoxicity in human A549 cells assessed as reduction in cell viability upto 5 uM incubated for 72 hrs by CellTiter-Blue viability assay; assay type: toxicity, cell-based; settings: a549, 72 h
# Summary of the method: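 A549 cells (5×10^3/well) exposed next day to inhibitor, with DMSO as control. Compound renewed at 36 h, then 36 h more (72 h total). Viability read by CellTiter-Blue, normalized to DMSO and background-corrected.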
# [17] = target: T2, Parkinson disease protein 7 (Homo sapiens); assay: Binding affinity to recombinant human PARK7 at 2 uM incubated for 1 hrs by coomassie staining based SDS-PAGE fluorescence scanning analysis relative to control
# [18] = target: T2, Parkinson disease protein 7 (Homo sapiens); assay: Binding affinity to PARK7 in HEK293T cells assessed as target engagement at 1 to 5 uM incubated for 24 hrs by SDS-PAGE based fluorescence scanning Western blot analysis; assay type: cell-based; settings: dose 1-5 µM; summary of the method: as §3
# [19] = target: T1, Protein cereblon/Parkinson disease protein 7 (Homo sapiens); assay: PROTAC activity at CRBN/PARK7 in human A549 cells assessed as induction of PARK7 degradation at 5 uM incubated for 8 hrs by TMT-based total proteome profiling; assay type: cell-based; summary of the method: as §4
# [20] = target: T1, Protein cereblon/Parkinson disease protein 7 (Homo sapiens); assay: PROTAC activity at CRBN/PARK7 in human MCF7 cells assessed as induction of PARK7 degradation incubated for 8 hrs by Western blot analysis; assay type: cell-based; settings: dose 0.1-5 µM
# Summary of the method: (§5)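 HeLa, H1299 or MCF7 cells (DMEM, 7.5% FBS) treated with a PROTAC concentration series for 8 h. Lysates analysed by SDS-PAGE and anti-PARK7 immunoblot.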
# [21] = target: T1, Protein cereblon/Parkinson disease protein 7 (Homo sapiens); assay: PROTAC activity at CRBN/PARK7 in human HeLa cells assessed as induction of PARK7 degradation incubated for 8 hrs by Western blot analysis; assay type: cell-based; settings: dose 0.1-5 µM; summary of the method: as §5
# [22] = target: T1, Protein cereblon/Parkinson disease protein 7 (Homo sapiens); assay: PROTAC activity at CRBN/PARK7 in human A549 cells assessed as induction of PARK7 degradation at 5 uM preincubated with MG-132 for 4 hrs followed by compound addition and measured after 8 hrs by Western blot analysis; assay type: cell-based
# Summary of the method: (§6)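 A549 cells pretreated 4 h with 5 μM pomalidomide, 5 μM PARK7 inhibitor or 10 μM MG-132, then given PROTAC (5 μM) for a further 8 h. PARK7 level assessed by lysis, SDS-PAGE and immunoblot.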
# [23] = target: T1, Protein cereblon/Parkinson disease protein 7 (Homo sapiens); assay: PROTAC activity at CRBN/PARK7 in human A549 cells assessed as induction of PARK7 degradation at 5 uM preincubated with pomalidomide for 4 hrs followed by compound addition and measured after 8 hrs by Western blot analysis; assay type: cell-based; summary of the method: as §6
# [24] = target: T1, Protein cereblon/Parkinson disease protein 7 (Homo sapiens); assay: PROTAC activity at CRBN/PARK7 in human A549 cells assessed as induction of PARK7 degradation at 5 uM incubated for 4 to 24 hrs by Western blot analysis; assay type: cell-based; settings: time 4-24 hrs
# Summary of the method: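 A549 cells exposed to PROTAC at 5 μM for varying times across the 4–24 h window. Lysates analysed by SDS-PAGE and anti-PARK7 immunoblot.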
# [25] = target: T1, Protein cereblon/Parkinson disease protein 7 (Homo sapiens); assay: PROTAC activity at CRBN/PARK7 in human NCI-H1299 cells assessed as induction of PARK7 degradation incubated for 8 hrs by Western blot analysis; assay type: cell-based; settings: dose 0.1-5 µM; summary of the method: as §5
# [26] = target: T1, Protein cereblon/Parkinson disease protein 7 (Homo sapiens); assay: PROTAC activity at CRBN/PARK7 in human A549 cells assessed as induction of PARK7 degradation at 5 uM preincubated with (R)-1-cyano-N-(5-(2-fluoro-5-(1H-1,2,3-triazol-1-yl)benzoyl)-4,5,6,7-tetrahydrothiazolo[5,4-c]pyridin-2-yl)pyrrolidine-3-carboxamide for 4 hrs followed by compound addition and measured after 8 hrs by Western blot analysis; assay type: cell-based; summary of the method: as §6
compound,measurement,setting,value
Cc1csc(-c2cccc(C(=O)N3CCc4nc(NC(=O)[C@@H]5CCN(C#N)C5)sc4C3)c2)n1,inhibition,[1],Active
N#CN1CC[C@@H](C(=O)Nc2nc3c(s2)CN(C(=O)c2cccc(S(=O)(=O)N4CCN(C(=O)Cn5cc(COCCOCCNc6cccc7c6C(=O)N(C6CCC(=O)NC6=O)C7=O)nn5)CC4)c2)CC3)C1 (stereo partly specified),Activity,[2],inactive
CC[N+]1=C(/C=C/C=C/C=C2/N(CCCCCC(=O)NCCCc3cn(-c4ccc(F)c(C(=O)N5CCc6nc(NC(=O)[C@@H]7CCN(C#N)C7)sc6C5)c4)nn3)c3ccc(S(=O)(=O)O)cc3C2(C)C)C(C)(C)c2cc(S(=O)(=O)[O-])ccc21,Drug uptake,[3],Active
same,Activity,[4],Dose-Dependent Effect
same,Activity,A549 (Homo sapiens),Active
same,Activity,[5],Active
same,Activity,A549 [6],Active
same,Activity,[7],100%
same,Activity,[8],Active
Cc1cc(C(=O)N2CCc3nc(NC(=O)[C@@H]4CCN(C#N)C4)sc3C2)ccc1Br,inhibition,[1],Active
N#CN1CC[C@@H](C(=O)Nc2nc3c(s2)CN(C(=O)c2cccc(S(=O)(=O)N4CCN(C(=O)Cn5cc(COCCOCCOCCNc6cccc7c6C(=O)N(C6CCC(=O)NC6=O)C7=O)nn5)CC4)c2)CC3)C1 (stereo partly specified),Activity,[2],inactive
N#CN1CC[C@@H](C(=O)Nc2nc3c(s2)CN(C(=O)c2cc(-n4cc(COCCOCCOCCNc5cccc6c5C(=O)N(C5CCC(=O)NC5=O)C6=O)nn4)ccc2F)CC3)C1 (stereo partly specified),Activity,[9],Active
N#CN1CC[C@@H](C(=O)Nc2nc3c(s2)CN(C(=O)CN=[N+]=[N-])CC3)C1,inhibition,[10],inactive
N#CN1CC[C@@H](C(=O)Nc2nc3c(s2)CN(C(=O)c2cccc(-c4ncon4)c2)CC3)C1,inhibition,[1],Active
CC1=CC(C)=[N+]2C1=C(CCCCc1cn(CC(=O)N3CCN(S(=O)(=O)c4cccc(C(=O)N5CCc6nc(NC(=O)[C@@H]7CCN(C#N)C7)sc6C5)c4)CC3)nn1)c1c(C)cc(C)n1[B-]2(F)F,Activity,[4],Dose-Dependent Effect
same,Activity,[11],inactive
same,Activity,[12],100%
same,Activity,[5],inactive
N#CN1CC[C@@H](C(=O)Nc2nc3c(s2)CN(C(=O)c2cc(-n4ccnn4)ccc2F)CC3)C1,Activity,A549 [13],Active
same,Activity,A549 [14],inactive
same,inhibition,[1],inactive
same,Activity,A549 [15],Active
same,Activity,A549 [16],Non-Toxic
CC[N+]1=C(/C=C/C=C/C=C2/N(CCCCCC(=O)NCCCc3cn(CC(=O)N4CCN(S(=O)(=O)c5cccc(C(=O)N6CCc7nc(NC(=O)[C@@H]8CCN(C#N)C8)sc7C6)c5)CC4)nn3)c3ccc(S(=O)(=O)[O-])cc3C2(C)C)C(C)(C)c2cc(S(=O)(=O)O)ccc21,Drug uptake,[3],Active
same,Activity,[4],Dose-Dependent Effect
same,Activity,A549 (Homo sapiens),Active
same,Activity,[5],Active
same,Activity,[17],100%
same,Activity,A549 [6],Active
same,Activity,[8],Active
CC(=O)N1CCN(S(=O)(=O)c2cccc(C(=O)N3CCc4nc(NC(=O)[C@@H]5CCN(C#N)C5)sc4C3)c2)CC1,Activity,[18],Active
same,inhibition,[1],inactive
N#CN1CC[C@@H](C(=O)Nc2nc3c(s2)CN(C(=O)c2cccc(S(=O)(=O)N4CCOCC4)c2)CC3)C1,inhibition,[1],inactive
same,Activity,A549 [16],Non-Toxic
N#CN1CC[C@@H](C(=O)Nc2nc3c(s2)CN(C(=O)c2cnc(-c4cccs4)s2)CC3)C1,inhibition,[1],Active
N#CN1CC[C@@H](C(=O)Nc2nc3c(s2)CN(C(=O)c2cc(-n4cc(COCCOCCNc5cccc6c5C(=O)N(C5CCC(=O)NC5=O)C6=O)nn4)ccc2F)CC3)C1 (stereo partly specified),Activity,[19],Active
same,Activity,[20],Dose-Dependent Effect
same,Activity,A549 [13],Active
same,Activity,[21],Dose-Dependent Effect
same,Activity,[22],inactive
same,Activity,[23],inactive
same,Activity,A549 [15],Active
same,Activity,[24],Active
same,Activity,[2],Active
same,Activity,[25],Dose-Dependent Effect
same,Activity,[26],inactive
